# High-throughput results as filed in PubChem.
# Efflux pump inh = blocks antifungal efflux pumps in multiplex yeast assay. 0.44% of 330,000 active. S. cerevisiae Candida pump triplex, Nile Red efflux. AID 485275. inhibition, % at 10 µM;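 active = plate passing quality check with inhibition over a set limit, or well fluorescence over plate mean plus 4 SD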;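 also: Nile Red retained in pooled yeast measured as flow cytometry median fluorescence; 0% = buffer negative control and 100% = Enniatin B positive control; higher means more Nile Red kept so more efflux inhibition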
# WT yeast gro inh = growth inhibition of WT yeast, mitochondrial fusion screen; mitochondrial fusion phenotypic screen, WT strain; inhibition, % at 10 µM; 2.1% of 190,000 active; AID 1362; in the data active = inhibition above about 58%; tested in S. cerevisiae
# T cruzi repl = blocks replication of Trypanosoma cruzi; T. cruzi beta-gal in NIH3T3, luminescence, 90 h; inhibition, % (no concentration beside the values); AID 1885; 1.4% of 300,000 active;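 active = mean inhibition across valid replicates above about 55%, limit read from the data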;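 also: signal also drops with host cell toxicity which is not excluded here; 0% = plate median of DMSO wells and 100% = zero luminescence signal; higher percent means less beta-gal luminescence so fewer parasites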
#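 Assay system: NIH/3T3 host cells with β-galactosidase reporter T. cruzi; input: 5,000 host fibroblasts per well; compound: single 50 nL compound addition per well in DMSO; timing: ≥90 h infection period, 3 h prior cell attachment; measured by: GalScreen β-gal luminescence, detergent lysis, 60 min; evaluation: percent inhibition of parasite-derived β-gal signal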
# Beta cell apopt = blocks beta cell apoptosis; AID 435005; 0.8% of 300,000 active; protection from apoptosis, % (no concentration beside the values); INS-1E cytokine-induced death, ATP luminescence, 48 h; percent of positive-control rescue, neutral wells zero;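 active = Every replicate reaches about 75%, or at least half do and their mean reaches it too, limit read from the data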;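 also: 0% = cytokine-treated negative control wells and 100% = positive control rescue; higher means more ATP so stronger rescue from cytokine killing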
# CSC inhib = cancer stem cell inhibition; cancer stem cell-like cells viability, luminescence; inhibition, % at 7.5 µM; 1.1% of 300,000 active; AID 2717; in the data active = inhibition above about 75%; tested in HMLE shEcad cells
# SUMO Mot1 rescue = blocks SUMOylation pathway, rescuing yeast Mot1-301 growth. 1% of 320,000 active. S. cerevisiae Mot1-301 growth rescue, ATP luminescence, 38.5C; percent above DMSO median, 100 means doubled. growth rescue, % at 18.8 µM;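 active = every valid replicate shows activation above 250% relative to neutral control wells; inactive = the rest, any valid replicate at or below 250%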;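 also: OY570 slx delta 5 strain wells were the positive control but not used for scaling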
# Yeast cmpd fluor = counter-screen for efflux pump inhibitors: compound fluorescence; shares compounds with Efflux pump inh; S. cerevisiae AD/pABC3, flow cytometry; 4% of 1,700 active; fluorescence ratio to DMSO, % at 10 µM;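 active = fluorescence ratio to DMSO above its plate's cutoff, the plate mean ratio plus 5 SD, cut at about 210% in these data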;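 also: unstained yeast with no Nile Red so the signal is compound autofluorescence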
# CaMdr1 efflux inh = inhibitors of Candida albicans Mdr1 efflux pump; AID 588518; S. cerevisiae AD/CaMDR1, Nile Red efflux, flow cytometry; 1% of 1,700 active; inhibition, % at 10 µM; shares compounds with Efflux pump inh; in the data active = inhibition above about 26%;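 also: 0% = DMSO vehicle and 100% = reference inhibitor; higher means more Nile Red retained so more efflux inhibition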
# CaCdr2 efflux inh = blocks the Candida albicans Cdr2 efflux pump in yeast; shares compounds with Efflux pump inh; S. cerevisiae AD/CaCDR2, Nile Red retention, flow cytometry; Nile Red retention ratio vs DMSO, % at 10 µM; 4% of 1,700 active; in the data active = Nile Red retention ratio vs DMSO above about 190%;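 also: higher ratio means more blocking of Cdr2 efflux of the dye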
# CaCdr1 efflux inh = blocks the Candida albicans Cdr1 efflux pump in yeast. AID 588522. S. cerevisiae AD/CaCDR1, Nile Red efflux, flow cytometry. 1% of 1,700 active. shares compounds with Efflux pump inh. inhibition, % at 10 µM;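 active = inhibition above the screen-wide mean plus twice its standard deviation, cut at about 32% in these data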
# Active calls of the source: *; / = not tested or not shown; + = active, no number. In the library only some 4.8% were active in any assay of this set; here they are far more common.
SMILES,Efflux pump inh,WT yeast gro inh,T cruzi repl,Beta cell apopt,CSC inhib,SUMO Mot1 rescue,Yeast cmpd fluor,CaMdr1 efflux inh,CaCdr2 efflux inh,CaCdr1 efflux inh
CCCn1c(=O)c2c(nc3n2CCCN3CCc2ccccc2)n(C)c1=O,0,/,26,5,13,-14,/,/,/,/
COc1ccc(NC(=O)C(NC(=O)c2ccc(C)cc2)c2ccccc2)cc1 (stereo not given),0.3*,/,4,-2,20,-3,100,0,112,0
CCCCNC(=O)c1cc2c(-c3ccc(Cl)cc3)nn(C)c2s1,0,3,16,-4,4,332,/,/,/,/
O=C(COc1ccc(Br)cc1F)Nc1nnc(C2CC2)s1,0,/,/,-2,-8,2,95,0,85,0
Cc1nc(SCc2c(F)cccc2Cl)c2c(=O)n(C)c(=O)n(C)c2n1,0,30,34,1,-2,-7,/,/,/,/
Cc1ccccc1NC(=O)CCN1CCN(Cc2ccccc2)CC1,0,2,5,-6,-5,-8,/,/,/,/
OCCNC1=NCCN1,0,-6,-24,-4,/,405,/,/,/,/
COc1ccc(CC(=O)Nc2ccc(NC(=O)c3ccc(Br)cc3)cc2)cc1OC,0.8*,/,-1,-3,19,2,99,0,98,0
Cc1ccnc(SCc2cn3c(C)cccc3n2)n1,1.1*,-6,-11,-3,-18,-2,100,0,96,0
CCOc1ccc(C(=O)NCCC2=CCCCC2)cc1OCC,0,6,28,-2,5,-11,/,/,/,/
COc1cc(N)c(Br)cc1C(=O)O,0.7*,-4,-10,-3,-1,252,92,0,93,0
CC(=O)Nc1ccc(S(=O)(=O)NCCCN2CCN(Cc3ccccc3)CC2)cc1Cl,0,/,/,2,0,0,/,/,/,/
COc1ccc(-c2nc(CS(=O)(=O)CC(=O)NC3CCC(C)CC3)c(C)o2)cc1 (stereo not given),0,/,4,0,-9,17,/,/,/,/
OCCN=Cc1c(O)[nH]c2ccccc12,0,0,-8,-1,-10,17,/,/,/,/
CC(C)(C)NC(=O)C(OC(=O)c1cccs1)c1ccc(C#N)cc1 (stereo not given),0,1,-7,3,-8,-11,/,/,/,/
NC(=O)c1cc(-c2ccccc2)nc2ccc(Br)cc12,0,/,-5,-1,7,19,91,0,97,0
O=C(c1ccco1)N(CCC(c1ccccc1)c1ccco1)Cc1ccc(F)cc1 (stereo not given),1,47,40,7,22,58,/,/,/,/
CCC1(c2ccccc2)NC(=O)N(CC(=O)NCc2ccc(OC)cc2)C1=O (stereo not given),0,/,-8,/,6,-10,/,/,/,/
CCCc1c(C(=O)N/N=C/c2c(OC)ccc3ccccc23)nnn1-c1nonc1N,0,/,-6,11,10,-12,104,0,103,0
CCOC(=O)C1(CCOc2ccccc2)CCN(Cc2ccc(OC)cc2)CC1,0,/,40,4,35,12,/,/,/,/
CCOc1ccc(NC(=O)CSc2nnc(Cc3cccn3C)n2-c2ccc(F)cc2)cc1,0,-8,14,0,-9,7,95,0,110,0
Cc1[nH]c2ccc(C(=O)NCCN3CCOCC3)cc2c1C,1.4*,/,-7,3,14,-4,112,0,125,0
O=C(c1cc(C2CC2)on1)N1CCN(C(c2ccccc2)c2ccccc2)CC1,0,22,25,9,8,31,/,/,/,/
C/C(=N/NC(=O)C1CCCN1C(=O)c1ccc([N+](=O)[O-])cc1)c1ccc(Br)cc1 (stereo not given),/,/,13,/,/,/,/,/,/,/
CCC(=O)NC(c1ccc([N+](=O)[O-])cc1)c1c(O)ccc2ccccc12 (stereo not given),0,12,3,0,/,-3,/,/,/,/
SMILES,Efflux pump inh,WT yeast gro inh,T cruzi repl,Beta cell apopt,CSC inhib,SUMO Mot1 rescue,Yeast cmpd fluor,CaMdr1 efflux inh,CaCdr2 efflux inh,CaCdr1 efflux inh
CCN(CC)C(=O)CSc1nnc2nnc3cc(OC)ccc3n12,0,/,24,-37,10,6,/,/,/,/
CN1CCN(c2ccc(Cl)cc2NC(=O)c2ccc(S(=O)(=O)N3CCCCCC3)cc2)CC1,0,6,34,-5,30,-2,/,/,/,/
O=C(CN1C(=O)CCSc2ccccc21)Nc1ccc(F)cc1,0,5,-4,1,/,28,99,0,98,0
Cc1ccc(NC(=O)CCCCCN2C(=O)[C@@H]3Cc4ccccc4CN3C2=O)c(Cl)c1,0,/,6,-3,-5,5,/,/,/,/
Cc1ccc(-c2cc(-c3ccc4c(c3)OCO4)c(C#N)c(N)n2)o1,0,39,15,-7,2,12,/,/,/,/
COc1cc(-c2cc(C(=O)Nc3ccc(O)cc3)c3ccccc3n2)cc(OC)c1OC,0,/,-13,10,27,-12,102,0,98,0
NC(=S)N=Nc1c(O)[nH]c2ccccc12,-1,-13,-6,6,-2,/,/,/,/,/
CNC(=O)N(O)C1N(c2ccccc2)C(=S)SC1(C)C (stereo not given),8.0*,-5,-6,2,5,-15,99,0,114,0
O=C(N/N=C/c1ccco1)c1cc(-c2ccccc2)nc2ccccc12,0,/,-13,3,12,6,/,/,/,/
O=S(=O)(CCN1CCN(c2ccccn2)CC1)c1ccc(F)cc1,0,/,2,14,4,-4,/,/,/,/
Cc1cc(Cl)ccc1NC(=O)CSc1nnc(Cc2cccs2)n1Cc1ccco1,0,9,19,-2,11,195,93,0,107,0
O=C(COC(=O)c1ccccc1Br)NCCN1C(=O)CSC1=O,1.1*,6,-3,-4,9,-7,99,0,93,0
CCn1c(SCC(=O)NCCc2ccccc2)nc2sc3c(c2c1=O)CCN(C)C3,0,/,/,-7,15,-25,/,/,/,/
O=C(O)CCN1C(=O)/C(=C\c2ccc(-c3nc4ccccc4s3)o2)SC1=S,0.9*,-25,-13,-2,6,26,114,8,+,56*
